We go through 63 compounds from ChEMBL document CHEMBL3085714 (J Med Chem, 2013).

As usually defined, the IC50 is the point on the concentration scale where inhibition reaches its midpoint. One may read the inhibition as the share of the control response that was lost under treatment.

For data set [1], the target named is T1, Mitogen-activated protein kinase 14 (Homo sapiens, UniProt Q16539). As to the kind of experiment: Competitive inhibition of p38alpha MAP kinase (unknown origin) in presence of 100 uM ATP.
Data set [2] deals with T1, Mitogen-activated protein kinase 14. Description: Inhibition of p38alpha MAP kinase in human whole blood assessed as inhibition of LPS-induced TNFalpha release by ELISA. (ELISA stands for enzyme-linked immunosorbent assay.)
Data set [3] shares this target. As to the kind of experiment: Competitive inhibition of p38alpha MAP kinase (unknown origin) at 10 uM in presence of 100 uM ATP.
For data set [4] the target is unchanged. Description: Inhibition of p38alpha MAP kinase in human whole blood assessed as inhibition of LPS-induced TNFalpha release at 100 uM by ELISA.
The nature of data set [5]: Metabolic stability in human/rat liver microsomes at 1 mg/ml after 180 mins by LC/MS analysis. The data set is classed as ADME, Microsome. The conditions noted are these: read-out: Stability. The method, boiled down: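 Rat and human liver microsomes were incubated with microsomal protein standardized to 1 mg/mL. Aliquots were withdrawn immediately after reaction start and at 10, 20, 40, 60, 120 and 180 min, then analysed by LC-MS.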
A general note: Liver microsomes are a subcellular fraction often used to study metabolism.

T1 sequence (Q16539 whole entry): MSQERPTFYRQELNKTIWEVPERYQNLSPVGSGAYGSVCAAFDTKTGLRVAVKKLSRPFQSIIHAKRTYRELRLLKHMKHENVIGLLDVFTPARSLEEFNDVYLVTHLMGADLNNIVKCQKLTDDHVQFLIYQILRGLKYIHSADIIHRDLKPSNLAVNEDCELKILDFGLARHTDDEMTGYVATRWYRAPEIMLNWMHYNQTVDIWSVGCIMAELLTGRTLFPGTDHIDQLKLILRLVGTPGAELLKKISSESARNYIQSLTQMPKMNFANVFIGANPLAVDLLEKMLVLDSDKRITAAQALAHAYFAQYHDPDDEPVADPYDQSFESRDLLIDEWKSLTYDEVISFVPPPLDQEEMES

Turning to `Nc1ccc2c(c1)C(=O)c1ccc(Nc3ccc(F)cc3F)cc1OC2`, the IC50 in data set [1] came out at 43 nM; in data set [2] it was 1940 nM.

As for `COc1ccc2c(c1)C(=O)c1ccc(Nc3ccc(F)cc3F)cc1OC2`, the IC50 was 115 nM in data set [1] and 4710 nM in data set [2].

As to `O=C1c2cc(OCCC3CCCCC3)ccc2COc2cc(Nc3ccc(F)cc3F)ccc21`, the inhibition in data set [3] worked out at 41.3%. Moreover, the IC50 in data set [2] was found to be 18600 nM.

Consider `Nc1ccc2c(c1)C(=O)c1ccc(Nc3ccccc3N)cc1OC2`, for which the IC50 in data set [1] is 205 nM; in data set [2], 683 nM.

As for `CN(C)CCOc1ccc2c(c1)COc1cc(Nc3ccc(F)cc3F)ccc1C2=O`, the IC50 stood at 53 nM in data set [1] and 38100 nM in data set [2].

For the compound `O=C1c2cc(NCCN3CCOCC3)ccc2COc2cc(Nc3ccc(F)cc3F)ccc21`, the IC50 in data set [1] amounted to 28 nM; in data set [2], 1100 nM.

On to `Cc1ccccc1Nc1ccc2c(c1)OCc1cc(OCCN3CCOCC3)ccc1C2=O`, for which the inhibition in data set [4] stood at 30.3%. Moreover, the IC50 in data set [1] stood at 85 nM.

Turning to `O=C1c2ccc(Nc3ccc(F)cc3F)cc2CCc2ccc(OC[C@@H](O)CO)cc21`, the remaining at 3 h in data set [5] is 100%.

As for `O=C(Nc1ccc(F)c(Nc2ccc3c(c2)OCc2ccc(OCCN4CCOCC4)cc2C3=O)c1)c1ccccc1`, the figures for the IC50 in data set [1] and in data set [2] were 3 nM and 1560 nM, respectively.

Turning to `Nc1cccc(Nc2ccc3c(c2)OCc2ccc(OCCN4CCOCC4)cc2C3=O)c1`, the results for the IC50 in data set [1] and in data set [2] were 146 nM and 684 nM, respectively.

In the case of `O=C1c2cc(O)ccc2COc2cc(Nc3ccc(F)cc3F)ccc21`, the IC50 came to 122 nM in data set [1] and 1850 nM in data set [2].

On to `O=C1c2ccc(OCC[C@@H](O)CO)cc2COc2cc(Nc3ccc(F)cc3F)ccc21`, for which the IC50 in data set [1] is 21 nM; in data set [2] it was 37900 nM.

On to `O=C1c2ccc(Nc3ccc(F)cc3F)cc2OCc2c(OCCC3CCOCC3)cccc21`, for which, in data set [1], the IC50 is 571 nM.

Take `Nc1ccc2c(c1)C(=O)c1ccc(Oc3ccc(F)cc3F)cc1OC2`: in data set [1], the IC50 was 763 nM.

Turning to `O=C1c2ccc(Nc3ccc(F)cc3F)cc2CCc2ccc(O)cc21`, the remaining at 3 h in data set [5] was 70%. Moreover, the IC50 came out at 49 nM in data set [1] and 1250 nM in data set [2].

On to `O=C1c2cc(OCCCO)ccc2COc2cc(Nc3ccc(F)cc3F)ccc21`, for which the IC50 in data set [1] is 8 nM; in data set [2], 631 nM.

As for `CC1(C)OC[C@@H](CCOc2ccc3c(c2)COc2cc(Nc4ccc(F)cc4F)ccc2C3=O)O1`, the IC50 in data set [1] is 516 nM.

In the case of `O=C1c2ccc(Nc3ccc(F)cc3F)cc2OCc2c(OCCN3CCOCC3)cccc21`, the inhibition in data set [4] came to 32.2%. Also, in data set [1], the IC50 was 34 nM.

For `Nc1ccccc1Nc1ccc2c(c1)OCc1cc(OCCN3CCOCC3)ccc1C2=O`, the figures for the IC50 in data set [1] and in data set [2] were 147 nM and 58700 nM, respectively.

For the compound `O=C1c2ccc(Nc3ccc(F)cc3F)cc2OCc2cccc(OC[C@H](O)CO)c21`, in data set [1], the IC50 was greater than 10000 nM.

Turning to `O=C(Nc1cccc(Nc2ccc3c(c2)OCc2c(OCCN4CCOCC4)cccc2C3=O)c1)c1ccoc1`, the 50% inhibitory concentration (IC50) turned out to be 25 nM in data set [1] and 51400 nM in data set [2].

As to `O=C1c2cc(OCCC3CCOCC3)ccc2COc2cc(Nc3ccc(F)cc3F)ccc21`, the figures for the IC50 in data set [1] and in data set [2] were 79 nM and 364 nM, respectively.

As to `Cc1cc(F)c(NC(=O)c2ccsc2)cc1Nc1ccc2c(c1)OCc1ccc(OCCN3CCOCC3)cc1C2=O`, the values for the IC50 in data set [1] and in data set [2] were 1.7 nM and 148 nM, respectively.

For `COc1cccc2c1COc1cc(Nc3ccccc3N)ccc1C2=O`, in data set [1], the IC50 was determined as 94 nM.

As for `O=C(Nc1ccc(F)c(Nc2ccc3c(c2)OCc2c(OCCN4CCOCC4)cccc2C3=O)c1)c1ccccc1`, the inhibition in data set [4] was determined as 39%. Further, the IC50 in data set [1] came to 10 nM.

For `Cc1cc(F)ccc1Nc1ccc2c(c1)OCc1cc(OCCN3CCOCC3)ccc1C2=O`, the IC50 in data set [1] came out at 160 nM.

For `O=C1c2cc(OC[C@@H](O)CO)ccc2COc2cc(Nc3ccc(F)cc3F)ccc21`, the IC50 was 61 nM in data set [1] and 591 nM in data set [2].

As to `CC1(C)OC[C@H](COc2ccc3c(c2)C(=O)c2ccc(Nc4ccc(F)cc4F)cc2OC3)O1`, the IC50 in data set [1] stood at 48 nM; in data set [2], 1300 nM.

Turning to `CC(=O)OCCOc1ccc2c(c1)C(=O)c1ccc(Nc3ccc(F)cc3F)cc1OC2`, the IC50 in data set [1] amounted to 22 nM.

Regarding `O=C1c2ccc(OCCC3CCOCC3)cc2COc2cc(Nc3ccc(F)cc3F)ccc21`, in data set [1], the IC50 amounted to 557 nM.

Regarding `O=C1c2ccc(Nc3ccc(F)cc3F)cc2OCc2cccc(OC[C@@H](O)CO)c21`, the IC50 in data set [1] is greater than 10000 nM.

For the compound `Nc1ccccc1Nc1ccc2c(c1)OCc1ccc(OCCN3CCOCC3)cc1C2=O`, the IC50 in data set [1] was determined as 107 nM; in data set [2], 490 nM.

`COc1cccc2c1COc1cc(Nc3ccc(F)cc3F)ccc1C2=O`: the inhibition in data set [4] came out at 44.7%. For the same compound, the IC50 in data set [1] came to 63 nM.

In the case of `COc1ccc2c(c1)COc1cc(Nc3ccc(F)cc3F)ccc1C2=O`, the IC50 in data set [1] came to 218 nM.

Consider `O=C1c2cc(OCCN3CCOCC3)ccc2COc2cc(Nc3ccc(F)cc3F)ccc21`, for which the IC50 stood at 21 nM in data set [1] and 429 nM in data set [2].

With `COc1cccc2c1COc1cc(Nc3ccc(F)cc3N)ccc1C2=O`, in data set [1], the IC50 is 87 nM.

`CCN(CC)CCOc1ccc2c(c1)C(=O)c1ccc(Nc3ccc(F)cc3F)cc1OC2`: the IC50 in data set [1] was found to be 101 nM; in data set [2] it was 1060 nM.

As to `COc1cccc2c1C(=O)c1ccc(Nc3ccc(F)cc3F)cc1OC2`, the IC50 in data set [1] was found to be 280 nM.

In the case of `Nc1ccc2c(c1)C(=O)c1ccc(Nc3ccc(F)cc3)cc1OC2`, the IC50 in data set [1] turned out to be 103 nM; in data set [2] it was 5700 nM.

Consider `O=C1c2ccc(Nc3ccc(F)cc3F)cc2OCc2c(OC[C@@H](O)CO)cccc21`, for which the IC50 worked out at 25 nM in data set [1] and 90400 nM in data set [2].

Take `Nc1ccc2c(c1)C(=O)c1ccc(Nc3ccccc3F)cc1OC2`: the IC50 in data set [1] came to 111 nM; in data set [2], 4540 nM.

On to `O=C1c2ccccc2COc2cc(Nc3ccc(F)cc3F)ccc21`, for which the IC50 in data set [2] was determined as 22000 nM.

In the case of `O=C1c2ccc(Nc3ccc(F)cc3F)cc2OCc2c(OC[C@H](O)CO)cccc21`, the inhibition in data set [4] was 48.5%. Also, the IC50 in data set [1] was determined as 42 nM.

Turning to `Nc1cc(F)ccc1Nc1ccc2c(c1)OCc1c(OCCN3CCOCC3)cccc1C2=O`, the inhibition in data set [4] turned out to be 38.8%. Moreover, the IC50 in data set [1] was 72 nM.

As for `O=C1c2cc(OCCO)ccc2COc2cc(Nc3ccc(F)cc3F)ccc21`, the figures for the IC50 in data set [1] and in data set [2] were 20 nM and 588 nM, respectively.

Take `O=C(Nc1cc(Nc2ccc3c(c2)OCc2cc(OCCN4CCOCC4)ccc2C3=O)ccc1F)c1ccccc1`: the inhibition in data set [4] was determined as 36%. Besides, the IC50 in data set [1] was found to be 17 nM.

Take `O=C1c2cc(NCCN3CCOCC3)ccc2COc2cc(Oc3ccc(F)cc3F)ccc21`: the IC50 in data set [1] worked out at 819 nM.

On to `O=C1c2ccc(OCCN3CCOCC3)cc2COc2cc(Nc3ccc(F)cc3F)ccc21`, for which the IC50 in data set [1] is 33 nM; in data set [2], 71800 nM.

Turning to `O=C1c2ccc(Nc3ccc(F)cc3F)cc2CCc2ccc(OCCCO)cc21`, the remaining at 3 h in data set [5] stood at 90%. Besides, in data set [1], the IC50 turned out to be 13 nM.

Regarding `O=C1c2ccc(OC[C@@H](O)CO)cc2COc2cc(Nc3ccc(F)cc3F)ccc21`, the concentration for half-maximal inhibition (IC50) stood at 27 nM in data set [1] and 28200 nM in data set [2].

Take `COc1ccc2c(c1)C(=O)c1ccc(Nc3ccc(F)cc3F)cc1CC2`: the remaining at 3 h in data set [5] was determined as 85%. Moreover, the 50% inhibitory concentration (IC50) amounted to 44 nM in data set [1] and 1650 nM in data set [2].

On to `Nc1ccc2c(c1)C(=O)c1ccc(Nc3cc(F)c(F)cc3F)cc1OC2`, for which the IC50 in data set [1] worked out at 74 nM; in data set [2], 7810 nM.

Turning to `O=c1c2ccccc2ccc2cc(Nc3ccc(F)cc3F)ccc12`, the IC50 in data set [1] was 4200 nM.

Take `CC1(C)OC[C@@H](COc2cccc3c2COc2cc(Nc4ccc(F)cc4F)ccc2C3=O)O1`: the inhibition in data set [4] is 48.6%. For the same compound, the IC50 in data set [1] worked out at 563 nM.

On to `COc1ccc2c(c1)COc1cc(Nc3ccccc3N)ccc1C2=O`, for which the IC50 in data set [1] came out at 132 nM; in data set [2], 71800 nM.

With `CC1(C)OC[C@H](COc2cccc3c2COc2cc(Nc4ccc(F)cc4F)ccc2C3=O)O1`, the inhibition in data set [4] worked out at 42.4%. In addition, the IC50 in data set [1] was 481 nM.

Regarding `Nc1cccc(Nc2ccc3c(c2)OCc2ccc(N)cc2C3=O)c1`, the IC50 in data set [1] was 651 nM; in data set [2], 2430 nM.

For the compound `CC1(C)OC[C@@H](COc2ccc3c(c2)COc2cc(Nc4ccc(F)cc4F)ccc2C3=O)O1`, the IC50 in data set [1] stood at 665 nM; in data set [2] it was 91200 nM.

As for `CC1(C)OC[C@@H](COc2ccc3c(c2)C(=O)c2ccc(Nc4ccc(F)cc4F)cc2OC3)O1`, the IC50 in data set [1] was 207 nM; in data set [2], 1440 nM.

As to `Cc1cc(F)c(NC(=O)c2ccsc2)cc1Nc1ccc2c(c1)OCc1ccc(OC[C@H]3COC(C)(C)O3)cc1C2=O`, the IC50 in data set [1] was determined as 1.8 nM; in data set [2], 287 nM.

Take `Nc1cc(F)ccc1Nc1ccc2c(c1)OCc1cc(OCCN3CCOCC3)ccc1C2=O`: the figures for the concentration for half-maximal inhibition (IC50) in data set [1] and in data set [2] were 41 nM and 94800 nM, respectively.

In the case of `Nc1ccc2c(c1)C(=O)c1ccc(Nc3ccc(F)cc3N)cc1OC2`, the IC50 in data set [1] amounted to 151 nM; in data set [2], 1170 nM.

With `O=C1c2ccc(Nc3ccc(F)cc3F)cc2CCc2ccc(OCCO)cc21`, the remaining at 3 h in data set [5] amounted to 86%. Further, the figures for the half-maximal inhibitory concentration (IC50) in data set [1] and in data set [2] were 19 nM and 583 nM, respectively.
